Test [1] addresses T1, Polyunsaturated fatty acid 5-lipoxygenase (Homo sapiens, UniProt P09917).
T1 sequence (P09917 whole entry): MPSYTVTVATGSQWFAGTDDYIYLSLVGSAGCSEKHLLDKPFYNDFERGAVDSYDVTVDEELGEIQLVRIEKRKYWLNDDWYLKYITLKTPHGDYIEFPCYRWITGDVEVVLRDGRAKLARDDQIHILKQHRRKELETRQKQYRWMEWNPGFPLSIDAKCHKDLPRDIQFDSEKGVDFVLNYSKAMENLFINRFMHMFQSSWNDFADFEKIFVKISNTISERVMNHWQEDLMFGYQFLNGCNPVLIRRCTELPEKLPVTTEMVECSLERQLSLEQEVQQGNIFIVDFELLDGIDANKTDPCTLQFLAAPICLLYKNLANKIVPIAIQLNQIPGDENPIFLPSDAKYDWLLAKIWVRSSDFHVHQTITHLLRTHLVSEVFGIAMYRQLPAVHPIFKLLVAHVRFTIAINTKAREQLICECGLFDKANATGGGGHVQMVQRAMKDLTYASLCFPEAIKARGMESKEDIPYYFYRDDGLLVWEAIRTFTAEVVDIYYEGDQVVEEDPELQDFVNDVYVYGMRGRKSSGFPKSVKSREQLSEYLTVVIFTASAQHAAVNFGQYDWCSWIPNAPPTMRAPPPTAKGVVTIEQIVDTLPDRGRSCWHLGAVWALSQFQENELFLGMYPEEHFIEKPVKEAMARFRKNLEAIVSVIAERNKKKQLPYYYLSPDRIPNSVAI
As to the kind of experiment: Inhibition of 5-lipoxygenase in S100 supernatant assessed as inhibition of LTB4 production preincubated for 15 mins measured after 10 mins by HPLC method. A digest of the protocol: (§1)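 Cell-free assay using the 100000g supernatant (S100) of human PMNL homogenates. Samples were preincubated with compound, then 5-LO product formation was started with 1 mM CaCl₂ plus 20 μM arachidonic acid. Three increasing concentrations were tested in three to five independent experiments and normalized to DMSO control. IC₅₀ was estimated by linear interpolation around 50% activity.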

The target of test [2] is T1, Polyunsaturated fatty acid 5-lipoxygenase. The experiment in a line: Inhibition of 5-lipoxygenase in S100 supernatant assessed as inhibition of (5(S)-hydroperoxy-6-trans-8,11,14-cis-eicosatetraenoic acid production preincubated for 15 mins measured after 10 mins by HPLC method. A digest of the protocol: as §1
For test [3] the target is unchanged. The experiment in a line: Inhibition of 5-lipoxygenase in human polymorphonuclear leukocytes assessed as inhibition of LTB4 production preincubated for 15 mins measured after 10 mins by HPLC method. Format: cell-based. The conditions noted are these: pooled result: one value given for 2 cell lines, strains, targets or settings. The gist of the method: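 Isolated intact human polymorphonuclear leukocytes were preincubated with compound, then stimulated with 2.5 μM ionophore A23187 plus exogenous arachidonic acid (20 μM) to bypass cPLA₂ substrate supply. Three increasing concentrations were tested in three to five independent experiments and normalized to DMSO control. IC₅₀ was read by linear interpolation around 50% activity, reported as mean with SEM.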

For test [4], the target named is T2, Polyunsaturated fatty acid 5-lipoxygenase (Homo sapiens) (UniProt P09917).
T2 sequence (whole entry): T1 sequence (P09917 whole entry)
As to the kind of experiment: Inhibition of 5-lipoxygenase in human polymorphonuclear leukocytes assessed as residual activity at 30 uM relative to control. Format: cell-based. The gist of the method: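 Intact isolated human PMNL were preincubated with compound, then 5-LO product formation was elicited with 2.5 μM A23187 and 20 μM exogenous arachidonic acid. Activity was expressed relative to DMSO control.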

Test [5] has as its target T2, Polyunsaturated fatty acid 5-lipoxygenase (Homo sapiens). As to the kind of experiment: Inhibition of 5-lipoxygenase in S100 supernatant assessed as residual activity at 30 uM relative to control. A digest of the protocol:
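PMNL homogenate 100000g supernatant (S100) was preincubated with compound, then stimulated with 1 mM CaCl₂ and 20 μM arachidonic acid. 5-LO product formation was expressed relative to DMSO control.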

The target of test [6] is T1, Polyunsaturated fatty acid 5-lipoxygenase. As to the kind of experiment: Inhibition of 5-lipoxygenase.

pIC50: −log10 of the molar value.

The results in this text go back to ChEMBL document CHEMBL1765089, “A class of 5-benzylidene-2-phenylthiazolinones with high potency as direct 5-lipoxygenase inhibitors” (J Med Chem, 2011).

One may read the pIC50 as the IC50 on a negative log10 scale, so that one unit is a factor of ten. Take `O=C1N=C(c2ccccc2)S/C1=C\c1c2ccccc2cc2ccccc12`: the pIC50 in test [1] was 6.52; in test [2] it was 6.52; in test [3], 5.37.
As to `COc1cc(/C=C2\SC(c3ccccc3)=NC2=O)cc([N+](=O)[O-])c1O`, the negative-log IC50 (pIC50) in test [1] was 5.52; in test [2], 5.52; in test [3], 5.36.
For `COc1ccc(/C=C2\SC(c3ccc(C)cc3)=NC2=O)c(OC)c1`, the figures for the pIC50 in test [1], in test [2] and in test [3] were 6.01, 6.01 and 5.69, respectively.
Regarding `Cc1ccc(C2=NC(=O)/C(=C/c3cccc(Cl)c3)S2)cc1`, the pIC50 in test [1] was 6.52; in test [2], 6.52; in test [3] it was 6.24.
`Cc1ccc(/C=C2\SC(Nc3ccc4ccccc4c3)=NC2=O)cc1`: the pIC50 in test [1], in test [2] and in test [3] was less than 4.52 throughout. In addition, the Activity in test [4] and in test [5] was more than 60% throughout.
With `COc1ccc(OC)c(/C=C2\SC(c3ccc(C)cc3)=NC2=O)c1`, the negative-log IC50 (pIC50) was 6.89 in test [1], 6.89 in test [2] and 6.46 in test [3].
`COc1ccc(/C=C2\SC(c3ccc(OC)cc3)=NC2=O)cc1`: the pIC50 was 5.40 in test [1], 5.40 in test [2] and 6.49 in test [3].
Regarding `COc1cc(/C=C2\SC(c3ccc(C)cc3)=NC2=O)cc(Cl)c1O`, the pIC50 was 5.57 in test [1], 5.57 in test [2] and less than 5.00 in test [3].
As to `COc1ccc(/C=C2\SC(c3cccc(C(C)=O)c3)=NC2=O)cc1`, the results for the pIC50 in test [1], in test [2] and in test [3] were 6.89, 6.89 and 6.42, respectively.
As to `CCOc1cc(/C=C2\SC(c3ccc(C)cc3)=NC2=O)cc(Cl)c1O`, the pIC50 is 5.90 in test [1], 5.90 in test [2] and 5.54 in test [3].
For the molecule `COc1ccc(/C=C2\SC(c3cccc(F)c3)=NC2=O)cc1`, the pIC50 is 6.92 in test [1], 6.92 in test [2] and 6.62 in test [3].
Regarding `COc1ccc(/C=C2\SC(N3CCCC3)=NC2=O)cc1`, the pIC50 in test [1], in test [2] and in test [3] was less than 4.52 in each case. Moreover, the Activity in test [4] and in test [5] was more than 60% each time.
Consider `COc1ccc(/C=C2\SC(c3ccccc3)=NC2=O)cc1`, for which the pIC50 in test [1] is 6.82; in test [2] it was 6.82; in test [3] it was 6.28.
For `COc1cccc(/C=C2\SC(c3ccc(C)cc3)=NC2=O)c1O`, the figures for the pIC50 in test [1], in test [2] and in test [3] were 5.89, 5.89 and 6.10, respectively.
`CCOc1ccc(/C=C2\SC(c3ccccc3)=NC2=O)cc1`: the pIC50 was 6.30 in test [1], 6.30 in test [2] and 5.70 in test [3].
On to `C/C(=C1/SC(O)=NC1=O)c1cc(-c2ccccc2)c(O)c(-c2ccccc2)c1`, for which the pIC50 in test [6] was less than 5.00.
Turning to `COc1cccc(/C=C2\SC(c3ccccc3)=NC2=O)c1O`, the pIC50 in test [1] was 6.27; in test [2], 6.27; in test [3], 6.32.
With `COc1ccc(/C=C2\SC(c3ccc(N)cc3)=NC2=O)cc1`, the negative-log IC50 (pIC50) is 6.20 in test [1], 6.20 in test [2] and 5.71 in test [3].
`O=C1N=C(c2ccc(Cl)cc2)S/C1=C\c1ccc(O)cc1`: the figures for the pIC50 in test [1], in test [2] and in test [3] were 6.96, 6.96 and 6.40, respectively.
As for `COc1cc(/C=C2\SC(c3ccccc3)=NC2=O)cc(Cl)c1O`, the pIC50 in test [1] is 5.52; in test [2], 5.52; in test [3], 5.02.
For `Cc1ccc(C2=NC(=O)/C(=C/C=C/c3ccccc3)S2)cc1`, the negative logarithm of the IC50 (pIC50) is 6.64 in test [1], 6.64 in test [2] and 6.40 in test [3].
Regarding `COc1ccc(/C=C2\SC(c3ccc(C(C)=O)cc3)=NC2=O)cc1`, the pIC50 in test [1] is 6.96; in test [2], 6.96; in test [3], 6.26.
In the case of `CCCOc1ccc(/C=C2\SC(N3CCCCCC3)=NC2=O)cc1`, the pIC50 in test [1] was 4.85; in test [2], 4.85; in test [3], 4.92.
On to `O=C1/C(=C/C=C/c2ccco2)S/C(=N\c2ccccc2)N1c1ccccc1`, for which the pIC50 in test [1] was less than 4.52; in test [2], less than 4.52; in test [3] it was 4.52. For the same molecule, the Activity in test [4] and in test [5] was more than 60% throughout.
With `COC(=O)COc1ccc(C2=NC(=O)/C(=C/c3ccc(OC)cc3)S2)cc1`, the pIC50 in test [1] is 6.24; in test [2], 6.24; in test [3], 6.07.
Regarding `COc1ccc(/C=C2\SC(c3ccc(C)cc3)=NC2=O)c(OC)c1OC`, the figures for the pIC50 in test [1], in test [2] and in test [3] were 6.40, 6.40 and 5.61, respectively.
With `CC(C)(C)c1ccc(/C=C2\SC(c3ccccc3)=NC2=O)cc1`, the pIC50 in test [1] is 6.52; in test [2] it was 6.52; in test [3] it was 6.04.
With `O=C1N=C(Nc2ccccc2)S/C1=C\c1ccccc1`, the pIC50 in test [1], in test [2] and in test [3] was less than 4.52 each time. The Activity in test [4] and in test [5] was more than 60% throughout.
Turning to `Cc1ccc(C2=NC(=O)/C(=C/c3ccccc3)S2)cc1`, the results for the pIC50 in test [1], in test [2] and in test [3] were 6.46, 6.46 and 6.14, respectively.
`COc1ccc(/C=C2\SC(c3ccc(O)cc3)=NC2=O)cc1`: the pIC50 in test [1] was 6.19; in test [2] it was 6.19; in test [3] it was 5.77.
As for `COc1ccc(/C=C2\SC(c3ccc(Cl)cc3)=NC2=O)cc1`, the pIC50 in test [1] was 7.05; in test [2] it was 7.05; in test [3], 6.55.
Take `COC(=O)COc1ccc(/C=C2\SC(c3ccc(C)cc3)=NC2=O)cc1`: the pIC50 was 6.72 in test [1], 6.72 in test [2] and 5.68 in test [3].
`CN(C)c1ccc(/C=C2\SC(N3CCCCC3)=NC2=O)cc1`: the pIC50 in test [1] was less than 4.52; in test [2], less than 4.52; in test [3] it was 4.70. Moreover, the Activity in test [4] and in test [5] was more than 60% in each case.
For `COc1cc(Cl)cc(/C=C2\SC(c3ccccc3)=NC2=O)c1O`, the negative-log IC50 (pIC50) in test [1] was 6.52; in test [2], 6.52; in test [3] it was 6.19.
As for `COc1ccc(/C=C2\SC(c3ccc(C)cc3)=NC2=O)cc1`, the negative-log IC50 (pIC50) is 6.52 in test [1], 6.52 in test [2] and 6.18 in test [3].
